Screens from PubChem.
This is a sample that favours compounds with a hit; in the whole collection about 1.5% have one here.
S1P4 antag: S1P4 receptor antagonists, primary screen, cell-based; S1P4-expressing cells, antagonist mode, reporter read-out; inhibition, % at 4.98 µM; AID 1510, 2009; 0.26% of 220,000 active; in the data active = inhibition above about 29%
Target sequence (O95977 whole entry, looked up): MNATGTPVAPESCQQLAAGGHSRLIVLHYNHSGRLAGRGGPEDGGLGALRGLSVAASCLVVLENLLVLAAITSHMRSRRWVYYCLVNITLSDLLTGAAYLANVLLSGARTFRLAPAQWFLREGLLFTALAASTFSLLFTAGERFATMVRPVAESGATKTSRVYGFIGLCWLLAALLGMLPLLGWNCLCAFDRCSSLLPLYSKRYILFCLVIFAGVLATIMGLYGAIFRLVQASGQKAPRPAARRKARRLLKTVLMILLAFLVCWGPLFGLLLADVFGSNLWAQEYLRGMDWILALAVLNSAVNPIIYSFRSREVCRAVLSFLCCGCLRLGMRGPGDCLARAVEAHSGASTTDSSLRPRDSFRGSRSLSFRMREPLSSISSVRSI
TNF death inh: inhibitors of TNF-alpha triggered necroptosis, primary screen, cell-based, Jurkat FADD-/-, single concentration; Jurkat FADD-/- TNF necroptosis rescue, ATP luminescence, 24 h; 0 = TNF only, 100 = no-TNF cells; activation (protection from cell death), % at 10 µM; 0.068% of 220,000 active;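 active = activation, meaning protection from cell death, of at least 50% relative to plate controls; inactive = activation below 50%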;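 note: necroptosis triggered by 40 ng/mL TNF-alpha added together with compound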
Dynein transport: inhibitors of GR-EGFP nuclear translocation, primary screen, dynein cargo transport inhibitor project, imaging, high-content, 3617.4 mouse cells | z-score, hits read low | test concentration mostly 20 µM; stimulated with dexamethasone, 1 µM; hits give low values | 0.47% of 220,000 active;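 active = plate z-score of nuclear minus cytoplasmic receptor signal below a set negative limit, without overly bright fluorescence or cell loss, cut at about -3.5 in these data, passing the limit was not always enough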;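 note: z-score of nuclear minus cytoplasmic ring GR-EGFP intensity difference per well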
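Buffer or medium: tet-free, stripped-serum medium; Also added: dexamethasone, 1.0 µM final; Technique: high-content fluorescence imaging after fixation; Times: 48 h induction, 1 h compound, 30 min dex at 37 °C; Read-out: per-cell GR-EGFP intensity, nucleus versus surrounding cytoplasmic ring, well-averaged.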
L929 necroptosis: inhibitors of zVAD-triggered necroptosis, primary screen, L929 cells | L929 zVAD necroptosis rescue, ATP luminescence, 24 h; with zVAD 60 µM | viability rescue, % at 10 µM | 0.38% of 220,000 active;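 active = activation, scaled between plate controls, above about 75%, limit read from the data; inactive = activation under that limit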
S1P4 ag: S1P4 receptor agonists, primary screen, cell-based; 0.35% of 220,000 active; Sphingosine 1-phosphate receptor 4 (Homo sapiens), O95977; S1P4-expressing cell line, agonist reporter assay; activation, % at 4.98 µM; in the data active = activation above about 11%
Tb hexokinase: Trypanosoma brucei hexokinase 1 inhibitors, primary screen, biochemical, G6PDH-coupled NADH absorbance, MLSCN library; hexokinase 1 [Trypanosoma brucei]; recombinant TbHK1, G6PDH-coupled NADH A340; inhibition, % at 10 µM; 0.11% of 220,000 active;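 active = inhibition of 50% or more in the single-dose primary screen; inactive = inhibition below 50%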
S1P4 antag conf: S1P4 receptor antagonists, human, confirmation, cell-based; shares compounds with S1P4 antag; S1P4-expressing cell line, antagonist mode, reporter read-out; inhibition, % at 4.98 µM; 71% of 520 active; AID 1524, 2009; in the data active = inhibition above about 30%
S1P1 antag: S1P1 receptor antagonists, human, counter-screen for S1P4 antagonist project, cell-based; shares compounds with S1P4 antag; cell-based S1P1 antagonist counterscreen, inhibition; inhibition, % at 4.98 µM; 37% of 520 active; in the data active = inhibition above about 40%;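 note: receptor stimulated with S1P near its EC80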
A number is an active result; 0 = inactive; - = not tested or not shown.

SMILES | S1P4 antag | TNF death inh | Dynein transport | L929 necroptosis | S1P4 ag | Tb hexokinase | S1P4 antag conf | S1P1 antag
O=C(/C=C/c1ccccc1[N+](=O)[O-])c1ccccc1Br | 36 | 0 | 0 | 0 | 0 | 0 | 79 | 0
COC(=O)C1=C(C(=O)OC)[C@@H]2N(Cc3ccccc3)c3ccccc3[C@@]23C[C@@H](C(=O)OC)N(C(=O)COCc2ccccc2)C3=N1 | - | 0 | 0 | 0 | - | 0 | - | -
Cc1ccc(S(=O)(=O)N2N=C3CCCCC3C2(O)C(F)(F)F)cc1 (configuration not stated) | 0 | 0 | 0 | 0 | 0 | 0 | - | -
COc1ccc(N=Nc2n(C)c3ccccc3[n+]2C)cc1 | 30.4 | 0 | 0 | 0 | 0 | 0 | 0 | 0
COc1ccc(/C=c2/sc3n(c2=O)C(c2ccccc2OC)C2=C(N=3)c3ccccc3CC2)cc1O (configuration not stated) | 33 | 0 | 0 | 0 | 0 | 0 | 78 | 70
Cc1c(/C=N/Nc2nc3ccccc3[nH]2)c2ccccc2n1C | 32 | 0 | 0 | 0 | 0 | 0 | 108 | 52
CC(C)CC(=O)/C(=C\c1ccc(Cl)cc1Cl)n1cncn1 | 53 | 0 | 0 | 0 | 0 | 0 | 119 | 96
Cc1cc(NC(=O)/C=C/c2ccccc2)c(C(C)C)cc1O | 94 | 0 | 0 | 0 | 0 | 0 | 109 | 0
O=C1c2cccc3c([N+](=O)[O-])ccc(c23)C(=O)N1CCc1ccccn1 | 0 | 0 | 0 | 0 | 0 | 0 | - | -
COCCNc1ncnc2c1cnn2-c1ccc(Cl)cc1 | 32.7 | 0 | 0 | 0 | 0 | 0 | 0 | 0
O=C(CCCn1cnc([N+](=O)[O-])n1)Nc1cccc2ccccc12 | 112 | 0 | 0 | 0 | 0 | 0 | 0 | 0
COc1ccc(/C=C/C(=O)Nc2ccccc2Cl)cc1S(=O)(=O)N1CCOCC1 | 0 | 0 | 0 | 0 | 0 | 0 | - | -
O=[N+]([O-])c1cc(S(=O)(=O)C(F)(F)F)ccc1Sc1nc2ccccc2[nH]1 | 33.1 | 0 | 0 | 0 | 0 | 0 | 109.7 | 0
O=C(Nc1nccs1)c1cncc(Br)c1 | 0 | 0 | 0 | 0 | 0 | 0 | - | -
Cc1cc(C)c(C)c(OCc2nc(-c3cccnc3)no2)c1 | 30 | 0 | 0 | 0 | 0 | 0 | 0 | 0
Nc1ccc2c(C(F)(F)F)cc(=O)oc2c1 | 46 | 0 | 0 | 0 | 0 | 0 | 45 | 0
Cc1nc(S(=O)(=O)NC2CCCCC2)c(C#N)c(C)c1Cl | 0 | 0 | 0 | 0 | 0 | 0 | - | -
CC1Nc2ccccc2C(=O)N1NC(=O)c1ccc(Br)cc1 (configuration not stated) | 0 | 0 | 0 | 0 | 0 | 0 | - | -
c1ccc(-c2nnc(CN3CCN(c4ccccc4)CC3)o2)cc1 | 0 | 0 | 0 | 0 | 0 | 0 | - | -
OC(c1cc(-c2ccc(Cl)cc2)nc2ccccc12)C1CCCCN1 (configuration not stated) | 53.1 | 0 | 0 | 0 | 0 | 0 | 95.0 | 83.5
O=S(=O)(NC1CCCC1)c1ccc(S(=O)(=O)NC2CCCC2)cc1 | 0 | 0 | 0 | 0 | 0 | 0 | - | -
O=C1CCCC(=O)C1CS(=O)(=O)c1ccccc1 | 0 | 0 | 0 | 0 | 0 | 0 | - | -
CN(Cc1nc(-c2cnccn2)no1)Cc1cccc2ccccc12 | 0 | 0 | 0 | 0 | 0 | 0 | - | -
CN1CCN(CC2(O)CCN(S(=O)(=O)c3ccc(Cl)cc3)CC2)CC1 | 0 | 0 | 0 | 0 | 0 | 0 | - | -
c1ccc(-c2nnc(CN3CCN(C(c4ccccc4)c4ccccc4)CC3)o2)cc1 | 68.1 | 0 | 0 | 0 | 0 | 0 | 0 | 0
